Results as given in paper PMC12370974 (Nature Communications, 2025).
Substitutions are numbered along the chain they refer to. Each block holds one molecule with its values, some of them ahead of it. Peptide text beside a SMILES is read from it.

Assays:
[1] = target: RING2 domain of PRT1, wild type (Arabidopsis thaliana); assay: SEC-MALS
[2] = target: T1, FL PRT1^Y317A (Arabidopsis thaliana, UniProt Q8LBL5, Y317A); assay: ITC binding of N-degron peptides to full-length PRT1 Y317A mutant; conditions: 25 °C, ITC buffer pH 7.5, one-site model
T1 sequence (Q8LBL5 1-410 Y317A): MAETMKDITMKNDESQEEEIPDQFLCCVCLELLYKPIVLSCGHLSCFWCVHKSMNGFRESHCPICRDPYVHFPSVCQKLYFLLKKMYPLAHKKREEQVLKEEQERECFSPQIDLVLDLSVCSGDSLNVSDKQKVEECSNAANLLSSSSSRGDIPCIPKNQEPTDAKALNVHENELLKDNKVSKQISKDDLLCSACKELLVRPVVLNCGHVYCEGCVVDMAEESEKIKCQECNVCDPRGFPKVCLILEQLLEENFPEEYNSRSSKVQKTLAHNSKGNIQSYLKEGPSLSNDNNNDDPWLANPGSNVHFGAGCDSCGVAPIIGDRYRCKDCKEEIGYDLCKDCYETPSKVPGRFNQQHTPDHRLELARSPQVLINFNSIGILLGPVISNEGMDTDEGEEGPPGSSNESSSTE
Method in brief: (§1)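 Full-length PRT1 (wild type or point mutant) was expressed in E. coli BL21(DE3) with ZnSO4 and purified by Ni-NTA, TEV cleavage of the His6 tag and size exclusion into ITC buffer (50 mM Tris-HCl pH 7.5, 150 mM NaCl, 1 mM TCEP). Protein was at 45~55 μM and synthetic N-degron peptide at ~550 μM in the same buffer, with 19 injections at 25 °C. Data were fitted to a one-site model, with at least three runs.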

[3] = target: T2, FL PRT1^I333A (Arabidopsis thaliana, UniProt Q8LBL5, I333A); assay: ITC binding of N-degron peptides to full-length PRT1 I333A mutant; conditions: 25 °C, ITC buffer pH 7.5, one-site model
T2 sequence (Q8LBL5 1-410 I333A): T1 sequence (Q8LBL5 1-410 Y317A) with A317Y, I333A
Method in brief: as §1

[4] = target: FL PRT1 Y317A mutant (Arabidopsis thaliana) (UniProt Q8LBL5); assay: ITC
[5] = target: FL PRT1 I333A mutant (Arabidopsis thaliana) (UniProt Q8LBL5); assay: ITC
[6] = target: T3, FL PRT1^WT (Arabidopsis thaliana, UniProt Q8LBL5); assay: ITC binding of N-degron peptides to full-length PRT1 wild-type
T3 sequence (Q8LBL5 1-410): T1 sequence (Q8LBL5 1-410 Y317A) with A317Y
Method in brief: as §1

[7] = target: T4, ZZ domain-deleted RING domains (RING1 + RING2) of PRT1 (Arabidopsis thaliana, UniProt Q8LBL5); assay: ITC binding of N-degron peptide to ZZ domain-deleted PRT1; conditions: 25 °C, ITC buffer pH 7.5, RIP-RING (1-273)
T4 sequence (Q8LBL5 1-273): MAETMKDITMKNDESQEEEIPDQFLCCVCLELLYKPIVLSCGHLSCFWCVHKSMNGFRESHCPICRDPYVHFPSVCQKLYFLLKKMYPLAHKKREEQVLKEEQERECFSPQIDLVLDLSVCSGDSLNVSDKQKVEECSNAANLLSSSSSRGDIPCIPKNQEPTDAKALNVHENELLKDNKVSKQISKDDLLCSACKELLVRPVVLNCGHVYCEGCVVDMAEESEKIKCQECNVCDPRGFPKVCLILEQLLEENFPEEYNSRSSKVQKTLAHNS
Method in brief: as §1, with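 “The” for “Full-length”, “truncation” for “(wild type or point mutant)”, “as a bRIP-tag fusion” for “BL21(DE3) with ZnSO4”, “Blue affinity chromatography” for “TEV cleavage of the His6 tag”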

[8] = target: T5, FL PRT1^Y317A/I333A (Arabidopsis thaliana, UniProt Q8LBL5, I333A/Y317A); assay: ITC binding of N-degron peptide to full-length PRT1 Y317A/I333A double mutant; conditions: 25 °C, ITC buffer pH 7.5, FL PRT1 Y317A/I333A double mutation
T5 sequence (Q8LBL5 1-410 Y317A/I333A): T1 sequence (Q8LBL5 1-410 Y317A) with I333A
Method in brief: as §1

[9] = target: T6, PRT1^ZZ (Arabidopsis thaliana, UniProt Q8LBL5); assay: ITC binding of N-degron peptide to the ZZ domain of PRT1
T6 sequence (Q8LBL5 308-365): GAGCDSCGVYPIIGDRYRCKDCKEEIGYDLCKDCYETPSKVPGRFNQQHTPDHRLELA
Method in brief: as §1, with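 “The” for “Full-length”, “truncation” for “(wild type or point mutant)”, “as a bRIP-tag fusion” for “BL21(DE3) with ZnSO4”, “Blue affinity chromatography” for “TEV cleavage of the His6 tag”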

[10] = target: full-length (FL) PRT1 wild-type (WT), PROTEOLYSIS1 of Arabidopsis thaliana (Arabidopsis thaliana) (UniProt Q8LBL5); assay: ITC

- stoichiometry N [1]: 2
Molecule: RING2 domain of PRT1, wild type (domain or fragment)

Molecule: C[C@H](NC(=O)[C@H](CCCCN)NC(=O)[C@@H](N)Cc1ccc(O)cc1)C(=O)O [YKA] (H-Tyr-Lys-Ala-OH)
- dissociation constant (KD), binding affinity [2]: not bound
- dissociation constant (KD), binding affinity [3]: not bound

- Kd [4]: 41.3 µM
- Kd [5]: 13.7 µM
Molecule: Tyr N-degron peptide (Tyr-Lys-Phe)

Molecule: C[C@H](NC(=O)[C@H](C)NC(=O)[C@@H](N)Cc1c[nH]c2ccccc12)C(=O)O [WAA] (H-Trp-Ala-Ala-OH)
- Kd [6]: 2.85 ± 0.164 µM

Molecule: C[C@H](NC(=O)[C@H](C)NC(=O)[C@@H](N)Cc1ccccc1)C(=O)O [FAA] (H-Phe-Ala-Ala-OH)
- Kd [6]: 5.45 ± 0.212 µM

Molecule: NCCCC[C@H](NC(=O)[C@@H](N)Cc1ccc(O)cc1)C(=O)N[C@@H](Cc1ccccc1)C(=O)O [YKF, Tyr-Lys-Phe] (H-Tyr-Lys-Phe-OH)
- binding affinity (KD) [7]: no binding affinity was detected
- dissociation constant (KD), binding affinity [8]: considerably low affinity
- Kd [9]: 10.1 µM

- Kd [10]: 23.3 µM
Molecule: YAA peptide
